Measurements from ChEMBL document CHEMBL1124444, “Hydroxyacetophenone-derived antagonists of the peptidoleukotrienes” (1989).

Legend:
Cavia porcellus [1] = organism: Cavia porcellus; experiment: Percent inhibition of the leukotriene D4 (LTD4)-induced contraction of guinea pig tracheal spirals at 50 uM concentration; type: functional; details: Trachea
Procedure, shortened: (§1)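 Guinea pig tracheal spirals were split into paired sections in 10 mL baths of modified Krebs at 37 °C, gassed with 95% O₂/5% CO₂, under 2 g resting tension. After 60 min equilibration (washes every 15 min), reproducible contractions to 8 nM LTD₄ or 8 nM LTE₄ were obtained. Compound was added for 10 min, then agonist challenge repeated; percent inhibition is relative to the vehicle-treated paired section.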

Cavia porcellus [2] = organism: Cavia porcellus; experiment: Inhibition of the leukotriene D4 (LTD4)-induced contraction of guinea pig tracheal spirals at 10 uM concentration; type: functional; details: Trachea; procedure, shortened: as §1
Cavia porcellus [3] = organism: Cavia porcellus; experiment: Percent inhibition of the leukotriene E4 (LTE4)-induced contraction of guinea pig tracheal spirals at 50 uM concentration; NS means data was not statistically significant.; type: functional; details: Trachea; procedure, shortened: as §1
Cavia porcellus [4] = organism: Cavia porcellus; experiment: Percent inhibition of the leukotriene E4 (LTE4)-induced contraction of guinea pig tracheal spirals at 50 uM concentration; NS means data was not statistically significant; type: functional; details: Trachea; procedure, shortened: as §1
[5] = target: T1, Cysteinyl leukotriene receptor 1 (Cavia porcellus) (UniProt Q2NNR5); experiment: Dissociation constant (KB) versus Cysteinyl leukotriene D4 receptor was evaluated in vitro in isolated guinea pig tracheal strips
T1 sequence (whole entry): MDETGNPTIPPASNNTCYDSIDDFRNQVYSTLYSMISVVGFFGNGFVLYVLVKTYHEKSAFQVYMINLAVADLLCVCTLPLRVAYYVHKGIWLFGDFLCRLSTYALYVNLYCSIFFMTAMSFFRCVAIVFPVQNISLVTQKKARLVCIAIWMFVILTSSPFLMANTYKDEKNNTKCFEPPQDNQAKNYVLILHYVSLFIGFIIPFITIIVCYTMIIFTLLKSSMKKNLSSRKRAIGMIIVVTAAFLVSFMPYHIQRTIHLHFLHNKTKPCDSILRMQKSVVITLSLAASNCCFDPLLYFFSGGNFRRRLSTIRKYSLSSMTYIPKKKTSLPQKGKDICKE

Cavia porcellus [6] = experiment: Compound (50 mg/kg, intraperitoneally) was tested in spontaneously breathing, conscious guinea pigs challenged with aerosolized LTD4 (60-min pretreatment); type: functional
Cavia porcellus [7] = organism: Cavia porcellus; experiment: Percent inhibition of the leukotriene E4 (LTE4)-induced contraction of guinea pig tracheal spirals at 1 uM concentration; details: Trachea
Cavia porcellus [8] = organism: Cavia porcellus; experiment: Percent inhibition of the leukotriene D4 (LTD4)-induced contraction of guinea pig tracheal spirals at 4 uM concentration; type: functional; details: Trachea; procedure, shortened: as §1
[9] = target: T1, Cysteinyl leukotriene receptor 1 (Cavia porcellus); experiment: Dissociation constant (KB) […] was evaluated in vitro in isolated guinea pig tracheal strips
Cavia porcellus [10] = experiment: Compound (50 mg/kg, intraperitoneally) was tested in spontaneously breathing, conscious guinea pigs challenged with aerosolized LTD4 (30-min pretreatment); type: functional
Cavia porcellus [11] = organism: Cavia porcellus; experiment: Percent inhibition of the leukotriene E4 (LTE4)-induced contraction of guinea pig tracheal spirals at 5 uM concentration; type: functional; details: Trachea; procedure, shortened: as §1
Cavia porcellus [12] = organism: Cavia porcellus; experiment: Percent inhibition of the leukotriene E4 -induced contraction of guinea pig tracheal spirals at 1 uM concentration; type: functional; details: Trachea; procedure, shortened: as §1
Cavia porcellus [13] = organism: Cavia porcellus; experiment: Percent inhibition of the leukotriene E4 -induced contraction of guinea pig tracheal spirals at 10 uM concentration; type: functional; details: Trachea; procedure, shortened: as §1
Cavia porcellus [14] = organism: Cavia porcellus; experiment: Percent inhibition of the leukotriene E4 (LTE4)-induced contraction of guinea pig tracheal spirals at 10 uM concentration; NS means data was not statistically significant.; type: functional; details: Trachea; procedure, shortened: as §1
Cavia porcellus [15] = organism: Cavia porcellus; experiment: Percent inhibition of the leukotriene E4 (LTE4)-induced contraction of guinea pig tracheal spirals at 1 uM concentration; type: functional; details: Trachea; procedure, shortened: as §1
Cavia porcellus [16] = organism: Cavia porcellus; experiment: Percent inhibition of the leukotriene E4 (LTE4)-induced contraction of guinea pig tracheal spirals at 3.3 uM concentration; details: Trachea
Cavia porcellus [17] = organism: Cavia porcellus; experiment: Percent inhibition of the leukotriene D4 (LTD4)-induced contraction of guinea pig tracheal spirals at 50 uM concentration; NS means data was not statistically significant.; type: functional; details: Trachea; procedure, shortened: as §1
Cavia porcellus [18] = organism: Cavia porcellus; experiment: Percent inhibition of the leukotriene E4 (LTE4)-induced contraction of guinea pig tracheal spirals at 10 uM concentration; NS means data was not statistically significant; details: Trachea
Cavia porcellus [19] = organism: Cavia porcellus; experiment: Percent inhibition of the leukotriene D4 (LTD4)-induced contraction of guinea pig tracheal spirals at 100 uM concentration; type: functional; details: Trachea; procedure, shortened: as §1
Cavia porcellus [20] = organism: Cavia porcellus; experiment: Percent inhibition of the leukotriene E4 (LTE4)-induced contraction of guinea pig tracheal spirals at 50 uM concentration; type: functional; details: Trachea; procedure, shortened: as §1
Cavia porcellus [21] = organism: Cavia porcellus; experiment: Percent inhibition of the leukotriene E4 (LTE4)-induced contraction of guinea pig tracheal spirals at 10 uM concentration; type: functional; details: Trachea; procedure, shortened: as §1
Cavia porcellus [22] = organism: Cavia porcellus; experiment: Percent inhibition of the leukotriene E4 ([…])-induced contraction of guinea pig tracheal spirals at 1 uM concentration; NS means data was not statistically significant.; type: functional; details: Trachea; procedure, shortened: as §1

CCCc1ccccc1OCc1ccc(C(=O)O)cc1OC
inhibition at 50 µM (Cavia porcellus [1]): 81% | inhibition at 10 µM (Cavia porcellus [2]): 25%

COc1cc(C(=O)O)ccc1COc1ccc(C(C)=O)c(O)c1CCCC(=O)O
inhibition (Cavia porcellus [3]): Not statistically significant

CCCc1c(OCc2ccc(C(=O)O)cc2OC)ccc(CCC(=O)O)c1O
inhibition (Cavia porcellus [4]): Not statistically significant

CCCc1c(OCCCCc2nnn[nH]2)ccc(C(C)=O)c1O [TOMELUKAST]
Kb [5]: 180 nM | Protection (Cavia porcellus [6]): 49%

CCCc1c(OCc2ccc(NC(=O)c3ccccc3C(=O)O)cc2)ccc(C(C)=O)c1O
inhibition at 1 µM (Cavia porcellus [7]): 49%

CCCc1c(OCc2cccc(/C=C/C(=O)O)c2)ccc(C(C)=O)c1O
inhibition at 4 µM (Cavia porcellus [8]): 66% | Kb [9]: 630 nM | Protection (Cavia porcellus [10]): 19% | inhibition at 1 µM (Cavia porcellus [7]): 41%

COc1cc(C(=O)O)ccc1COc1ccc(C(C)=O)c(O)c1C=C(C)C
inhibition at 5 µM (Cavia porcellus [11]): 69%

COc1cc(C(=O)O)ccc1COc1ccc(C(C)=O)c(O)c1Cc1ccccc1
inhibition at 1 µM (Cavia porcellus [12]): 39% | inhibition at 10 µM (Cavia porcellus [13]): 100%

CCCc1cc2c(C)cc(=O)oc2cc1OCc1ccc(C(=O)O)cc1OC
inhibition (Cavia porcellus [14]): Not statistically significant

COc1cc(C(=O)O)ccc1COc1ccc(C(C)=O)c(O)c1CC(C)C
inhibition at 1 µM (Cavia porcellus [15]): 22%

CCCc1c(OCc2cc(/C=C\C(=O)O)ccc2OC)ccc(C(C)=O)c1O
inhibition at 10 µM (Cavia porcellus [2]): 28% | inhibition at 1 µM (Cavia porcellus [7]): 14%

CCCCCCNC(=O)c1ccc(OCc2ccc(C(=O)O)cc2OC)c(CCC)c1O
inhibition at 50 µM (Cavia porcellus [1]): 27%

CCCc1c(OCc2ccc(C(=O)Nc3nn[nH]n3)cc2OC)ccc(C(C)=O)c1O
inhibition at 3.3 µM (Cavia porcellus [16]): 43%

CCCCCCc1c(OCc2ccc(C(=O)O)cc2OC)ccc(C(C)=O)c1O
inhibition (Cavia porcellus [17]): Not statistically significant

CCCc1c(OCc2ccc(/C=C/C(=O)O)cc2)ccc(C(C)=O)c1O
Kb [9]: 570 nM | inhibition at 1 µM (Cavia porcellus [7]): 48% | Protection (Cavia porcellus [6]): 34%

CCCc1c(OCC(O)CSCC(=O)O)ccc(C(C)=O)c1O (stereo unspecified)
inhibition at 50 µM (Cavia porcellus [1]): 44% | inhibition at 10 µM (Cavia porcellus [2]): 19%

CCCc1c(NC(=O)c2ccc(C(=O)O)cc2OC)ccc(C(C)=O)c1O
inhibition (Cavia porcellus [18]): Not statistically significant

CCCc1c(OCCCSCC(=O)O)ccc(C(C)=O)c1O
inhibition at 10 µM (Cavia porcellus [2]): 62% | inhibition at 100 µM (Cavia porcellus [19]): 100%

CCCc1c(OCc2ccc(C(=O)O)cc2OC)ccc(C(N)=O)c1O
inhibition at 50 µM (Cavia porcellus [20]): 86% | inhibition at 10 µM (Cavia porcellus [2]): 72%

CCCc1c(OCc2cccc(C(=O)O)c2)ccc(C(C)=O)c1O
inhibition at 10 µM (Cavia porcellus [2]): 50% | inhibition at 100 µM (Cavia porcellus [19]): 100%

CCCc1c(OCc2ccccc2-c2nn[nH]n2)ccc(C(C)=O)c1O
inhibition (Cavia porcellus [18]): Not statistically significant

CCCc1c(OCc2ccc(C(=O)O)cc2OC)ccc(C(=O)O)c1O
inhibition (Cavia porcellus [3]): Not statistically significant

CCCc1c(OCc2ccc(C(=O)O)cc2OC)ccc2c(C)cc(=O)oc12
inhibition at 4 µM (Cavia porcellus [8]): 44% | inhibition at 10 µM (Cavia porcellus [2]): 78% | Protection (Cavia porcellus [10]): 27%

CCCc1c(OCc2ccc(C(=O)O)cc2OC)ccc(C(=O)CC)c1O
inhibition at 5 µM (Cavia porcellus [11]): 73% | inhibition at 10 µM (Cavia porcellus [21]): 97% | inhibition (Cavia porcellus [22]): Not statistically significant
